Shown are actives, neighbours in structure and some others; about 3% of the full set was active somewhere.
PLCb3 inh = inhibitors of human phospholipase C beta3. Q01970. 370,000 compounds, 0.18% hits. inhibition, % at 12.2 µM. Purified PLC-beta3, fluorogenic substrate, fluorescence; in the data active = inhibition above about 11%
Target sequence (Q01970 whole entry, looked up): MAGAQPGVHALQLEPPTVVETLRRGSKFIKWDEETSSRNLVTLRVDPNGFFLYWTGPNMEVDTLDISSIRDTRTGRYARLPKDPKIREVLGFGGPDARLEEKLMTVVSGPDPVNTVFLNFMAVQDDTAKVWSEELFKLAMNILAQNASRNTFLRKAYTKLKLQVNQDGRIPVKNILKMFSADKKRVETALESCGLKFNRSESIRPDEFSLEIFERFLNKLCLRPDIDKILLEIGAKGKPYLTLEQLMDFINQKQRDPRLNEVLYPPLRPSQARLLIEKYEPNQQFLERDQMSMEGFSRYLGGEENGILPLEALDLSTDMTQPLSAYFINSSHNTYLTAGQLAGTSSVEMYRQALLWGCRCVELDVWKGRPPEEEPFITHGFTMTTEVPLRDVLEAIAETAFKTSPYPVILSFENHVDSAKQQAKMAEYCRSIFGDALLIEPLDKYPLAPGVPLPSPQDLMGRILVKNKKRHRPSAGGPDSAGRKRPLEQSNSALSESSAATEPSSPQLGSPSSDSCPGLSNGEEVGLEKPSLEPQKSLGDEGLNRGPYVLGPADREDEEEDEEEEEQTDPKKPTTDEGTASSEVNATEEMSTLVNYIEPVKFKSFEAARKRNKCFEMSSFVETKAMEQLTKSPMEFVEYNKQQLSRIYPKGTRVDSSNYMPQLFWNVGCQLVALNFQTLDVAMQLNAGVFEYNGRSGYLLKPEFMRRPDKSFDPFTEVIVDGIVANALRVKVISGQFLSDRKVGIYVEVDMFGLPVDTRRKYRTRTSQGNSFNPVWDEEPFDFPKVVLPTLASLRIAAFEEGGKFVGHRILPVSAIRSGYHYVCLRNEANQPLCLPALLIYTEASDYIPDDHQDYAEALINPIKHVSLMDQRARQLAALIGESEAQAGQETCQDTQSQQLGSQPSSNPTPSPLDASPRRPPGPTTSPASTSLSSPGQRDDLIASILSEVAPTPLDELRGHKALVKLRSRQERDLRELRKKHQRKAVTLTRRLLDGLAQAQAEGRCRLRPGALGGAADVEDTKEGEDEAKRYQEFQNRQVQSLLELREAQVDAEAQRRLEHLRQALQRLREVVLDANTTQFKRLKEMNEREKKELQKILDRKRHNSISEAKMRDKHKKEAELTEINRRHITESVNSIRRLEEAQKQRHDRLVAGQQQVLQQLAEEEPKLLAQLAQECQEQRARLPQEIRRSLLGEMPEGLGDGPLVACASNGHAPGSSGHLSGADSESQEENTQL
NRP1-CendR mod = alters CendR peptide binding to human NRP-1; FAM-RPARPAR peptide binding to NRP-1, fluorescence polarization; inhibition, % at 25 µM; O14786; AID 602438; 360,000 compounds, 0.85% hits;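 active = inhibition or corrected inhibition above about 18%, plus a signal ratio from 0.5 to 1.5, limit read from the data, passing the limit was not always enough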
Tn6 DDE FP = DD(E)-Tn6 binding inhibition, primary FP screen; 370,000 compounds, 0.21% hits; Fibrin DD(E) TRITC-Tn6 fluorescence polarization displacement; inhibition, % at 8.3 µM; P02675;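 active = inhibition above a per-campaign cutoff: mean of compounds within control limits plus 3 SD, cut at about 15% in these data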
DDE Tn7 FP inh = inhibitors of Tn7 peptide binding to human fibrin DD(E); inhibition, % at 8.3 µM; P02675; FP displacement of FITC-Tn7 peptide from fibrin DD(E); 0% = median of compound wells per plate; 370,000 compounds, 0.13% hits;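 active = inhibition above the mean of compounds falling within the control limits plus 3 SD of them, cut at about 14% in these data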
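System: human fibrin DD(E); quantity: Fibrin-DD(E) at 2 µM final; also added: fluorescent Tn7 probe at 0.1 µM; compound dosing: single nominal test concentration of 8.3 µM per compound; schedule: 10 min preincubation, 3 h with tracer, room temperature; detection: fluorescence polarization of the labelled Tn7 tracer; repeats: one replicate per compound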
PLC-gamma1 inh = PLC-gamma1 (human) inhibition, primary screen; 370,000 compounds, 0.84% hits; P19174; inhibition, % at 12.2 µM; purified PLC-gamma1, fluorogenic substrate, fluorescence; AID 720700; in the data active = inhibition above about 9.5%
proKLK7 act = activators of human kallikrein-7 zymogen. P49862. purified proKLK7, EDANS-DABCYL substrate fluorescence; 100% is mature enzyme control, 0% vehicle. activation, % at 7 µM. 370,000 compounds, 0.9% hits. AID 652039;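 active = activation above the mean of all tested compounds plus 3 SD, computed per campaign excluding outliers beyond control limits, cut at about 13% in these data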
Of the large screens only hits and unclear results are named; the others gave an inactive call.

CCN(CC)c1nc(C#N)cc(-c2ccc(OC)cc2)n1	NRP1-CendR mod 24
Cc1ccc(N(C)c2nc(N)nc(N)c2N=O)cc1	Tn6 DDE FP 58, proKLK7 act 44 (no result: NRP1-CendR mod)
CCOC(=O)[C@]12CCCC=C1N(Cc1ccc(OC)cc1)C(=O)[C@@H]2CC(=O)N1CCCC1	none (no result: NRP1-CendR mod)
CCCCN(C)C(=O)C1CCN(S(=O)(=O)c2ccc3[nH]c(=O)oc3c2)CC1	none (no result: NRP1-CendR mod)
O=C(CCN1C(=O)/C(=C/c2ccco2)SC1=S)Nc1ccc(C(=O)O)c(O)c1	PLC-gamma1 inh 29.2
COc1ccc(NCc2nnc(SCC(=O)NCc3ccccc3)n2-c2ccccc2OC)cc1	NRP1-CendR mod 29
N#Cc1c(C(F)(F)F)cc(-c2ccccc2Cl)[nH]c1=O	none
Cc1ccc(NC(=O)CN2C(=O)CCSc3ccccc32)cc1C	none (no result: NRP1-CendR mod)
CNC(=O)NC(=O)C(C)OC(=O)c1c(C)noc1C (stereo unspecified)	NRP1-CendR mod 43
Cc1ccc(N=CC2=C(O)CC(C)(C)CC2=O)nc1	NRP1-CendR mod 24.1
Cc1ccc(C(O)CN2C3=NCCN3c3ccccc32)cc1 (stereo unspecified)	NRP1-CendR mod 56
COc1ccc(CCNC(=O)c2nnn(CC(=O)Nc3ccccc3C)c2N)cc1OC	NRP1-CendR mod 28
COc1ccc2c(c1O)-c1ccccc1CCN(C)C2	none
CCN1C[C@@H]2[C@@H]3C(=O)N(Cc4ccccc4)C(=O)[C@@H]3[C@](C)(C1=O)N2C(=O)c1ccccc1	PLCb3 inh 11
CC(C)CNc1oc(-c2ccco2)nc1C#N	NRP1-CendR mod 22
C[C@@H]1CC=C[C@H]2[C@H]1C(=O)N(Cc1ccccc1)[C@H]2c1ccc(/C=C/c2ccccc2)cc1F	NRP1-CendR mod 29
O=C(COC(=O)c1ccc(Sc2ncn[nH]2)c([N+](=O)[O-])c1)Nc1ccc(Cl)c(Cl)c1	none (no result: NRP1-CendR mod)
O=C1CCCc2c1cc(C(=O)NC1CCSC1=O)c(=O)n2-c1ccccc1 (stereo unspecified)	NRP1-CendR mod 30
COCC(=O)N(C)c1nnc(-c2cnccn2)s1	proKLK7 act 32
CC(C)(C)OC(=O)NCCCC[C@H](NC(=O)c1[nH]cnc1C(=O)Nc1ccccc1)C(=O)OC(C)(C)C	NRP1-CendR mod 21
CCOC(=O)c1[nH]c2ccc(OC)cc2c1NC(=O)CN1CCSCC1	none
O=C(c1ccc(-c2cccc(C(F)(F)F)c2)o1)N1CCCC(C(F)(F)F)C1 (stereo unspecified)	NRP1-CendR mod 22
CC1CN(c2oc(-c3cccs3)nc2C#N)CC(C)O1 (stereo unspecified)	none
CCOc1ccc(S(=O)(=O)Nc2ccc(C(=O)N/N=C/c3c(C)nn(-c4ccccc4)c3N3CCCC3)cc2)cc1	NRP1-CendR mod 21
Cc1cc(SCC(=O)c2cc(C)n(C)c2C)nc2ccccc12	NRP1-CendR mod 42
CCCCNS(=O)(=O)CC1NCc2cc(OC)ccc21 (stereo unspecified)	none (no result: NRP1-CendR mod)
COc1ccc2nc(NC(=O)c3cc(S(=O)(=O)N4CCOCC4)ccc3C)sc2c1	NRP1-CendR mod 26
O=[N+]([O-])c1cccc(OC[C@@H](O)CN2CCC(C(O)(c3ccccc3)c3ccccc3)CC2)c1	none (no result: NRP1-CendR mod)
O=C(/C=C/c1cccnc1)c1ccc(NC(=O)c2cccc(Br)c2)cc1	NRP1-CendR mod 19
O=C(NNC(=O)c1csc(N2CCOCC2)n1)c1ccc(=O)[nH]c1	NRP1-CendR mod 25
COc1ccc(C2C(C(=O)Nc3ccc(F)cc3)CCC(=O)N2c2ccc(OC)cc2)cc1 (stereo unspecified)	none (no result: NRP1-CendR mod)
CN1CCN(c2ccccc2NC(=O)c2ccc(-c3cccc([N+](=O)[O-])c3)o2)CC1	NRP1-CendR mod 45
CC(C)(C)OC(=O)[C@H](CCCCN)NC(=O)c1nc[nH]c1C(=O)N[C@@H](CCCCN)C(=O)OC(C)(C)C	NRP1-CendR mod 21
Cc1c(NC(=O)c2c(O)c3ccccc3n(C)c2=O)c(=O)n(-c2ccccc2)n1C	NRP1-CendR mod 32
CC(O)[C@H]1CC[C@H]2[C@@H]3CC[C@H]4C[C@@H](O)CC[C@]4(C)[C@H]3C(=O)C[C@]12C (stereo partly specified)	NRP1-CendR mod 25.7
O=C(COc1ccc2c3c(c(=O)oc2c1)CCC3)N1CCCCC1	none
COc1ccc(NC(=O)Nc2ncccc2C)cc1	none
O=C(COc1ccccc1C(=O)NCc1ccccc1)Nc1ccc(I)cc1	none (no result: NRP1-CendR mod)
N#Cc1cc2c(nc1SCC(=O)N1CCOCC1)CCCCC2	none
COC(=O)c1cc2c(C)nn(-c3ccccc3)c2s1	NRP1-CendR mod 31
CCCCN1CCN(C(=O)Cn2c(=O)c3ccccc3n(CC)c2=O)CC1	none (no result: NRP1-CendR mod)
C[C@H](O)[C@@H]1CN2CCc3ccc(N4CCOCC4)cc3[C@@H]2C[C@@H]1N(C)C(=S)NCCc1ccccc1	none (no result: NRP1-CendR mod)
Cc1ccc(C(C)C)c(OCC(O)CN2CCOCC2)c1 (stereo unspecified)	none
Cc1ccc(NNS(=O)(=O)c2ccc(C)cc2)cc1	NRP1-CendR mod 28
O=C(C(=Cc1ccc(F)cc1)c1ccccc1)c1ccc(O)cc1	none
Cc1cc2ccccc2n1CCNC(=O)C(C)C	none
CC(CCc1ccccc1)NC(=O)CNC(=O)c1cccs1 (stereo unspecified)	NRP1-CendR mod 28
COc1ccc(CCNC(=O)Cn2nnc(-c3ccccc3F)n2)cc1OC	PLC-gamma1 inh 9.9
CCOC(=O)Cn1cc(CN2C(C(=O)OC)CN(Cc3ccc(Cl)cc3)CCS2(=O)=O)nn1 (stereo unspecified)	none (no result: NRP1-CendR mod)
CSCC[C@H](NC(=O)c1ccc2ccccc2c1)C(=O)N1CCC2(CC1)NCCc1[nH]cnc12	none
COC(=O)c1cc2c(c3c4cc(C)ccc4n(C(=O)c4ccccc4)c13)C(=O)N(Cc1ccccc1)C2	none (no result: NRP1-CendR mod)
O=C(Cn1cc[n+](Cc2ccccc2)c1)c1ccc([N+](=O)[O-])cc1	PLC-gamma1 inh 11
COC(=O)[C@]12C[C@H](CC(=O)NCc3cccc4ccccc34)C(=O)N(CCC3=CCCCC3)C1=C[C@H](C(C)(C)C)O[C@@H]2C	none (no result: NRP1-CendR mod)
CCc1onc(C)c1C(=O)Nc1cc(C)ccc1OC	NRP1-CendR mod 34
Cc1cccc(-c2nsc(SCC(=O)c3ccc(Cl)cc3)n2)c1	NRP1-CendR mod 45
COc1cccc(/C=N\NC(=O)c2ccc(C)nc2)c1	none
COc1ccc(C(C)C)cc1-c1cc(C(=O)NCc2cccc(C(F)(F)F)c2)[nH]n1	NRP1-CendR mod 21
Cc1cc(OC(=O)c2ccccc2C)c([N+](=O)[O-])c(=O)[nH]1	NRP1-CendR mod 34
C=CCn1c(-c2ccc(Cl)cc2)cnc1SC(C)C(N)=O (stereo unspecified)	NRP1-CendR mod 19
O=C(CN1C(=O)/C(=C\c2ccco2)SC1=S)Nc1ccc(O)cc1C(=O)O	PLC-gamma1 inh 32.9
COc1cc2c(cc1OC)CN(Cc1ccccc1)CC2	none
O=c1cc(CO)oc(C(Nc2ccccn2)c2ccccc2Cl)c1O (stereo unspecified)	NRP1-CendR mod 26
COC(=O)C[C@@H]1CC[C@H]2[C@@H](COc3ccc(NC(=O)Nc4ccc(C)cc4)cc3C(=O)N2C)O1	none (no result: NRP1-CendR mod)
CCCNC(=O)C1(C)CCN(Cc2cc(C(F)(F)F)ccc2Cl)C1 (stereo unspecified)	NRP1-CendR mod 22
CC(C)OCCCn1c(=NC(=O)c2ccncc2)c(C#N)cc2c(=O)n3ccccc3nc21	none
Cc1cc(SCC(=O)O)nc2ccccc12	none
O=c1oc2ccccc2c2c1ccc1ccccc12	none
Cc1ccccc1NC(=S)N1CCCC(c2nc3ccccc3[nH]2)C1 (stereo unspecified)	NRP1-CendR mod 23
CCCCC1=CC2=CC(=O)C(C)(OC(=O)CC)C(=O)C2=CN1c1ccc(OC)cc1 (stereo unspecified)	NRP1-CendR mod 24
Cc1cccn2c(=O)c3cc(C(=O)NCc4ccco4)c(=N)n(C4CCCC4)c3nc12	none
CCCCC[C@H](C)N1C[C@H](COCc2ccccc2)Oc2cc(N3CC[C@H](O)C3)ccc2S1(=O)=O	none

Bioassay records deposited in PubChem by several laboratories.
